pEC50, pIC50: −log10 of the molar value.
Legend:
Hepatitis C virus [1] = assay: Protein binding in Huh7 cells using HCV 1b replicon by a replicon cell assay in presence of alpha-acid glycoprotein; type: functional, organism-based, Hepacivirus hominis; settings: genotype 1b, Huh-7
[2] = target: T1, RNA-directed RNA polymerase (Hepacivirus hominis, UniProt O39930); assay: Inhibitory activity against HCV 1b NS5B RNA polymerase; set-up: species or system Hepatitis C virus subtype 1b
In short: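 Scintillation proximity polymerase assay with HCV NS5B (genotype 1b, J4 strain, Δ21 construct) at 50 or 10 nM. The reaction used [α-33P]GTP and GTP with 5′-biotinylated oligo(rG13)/poly(rC) in 20 mM Tris-Cl pH 7.5 containing MgCl2, KCl, DTT and 0.05% BSA. It ran 2 h at 25 °C, was stopped with an equal volume of 100 mM EDTA, then captured on streptavidin FlashPlates and counted; n = 4.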

[3] = target: T2, DNA polymerase alpha catalytic subunit (Homo sapiens, UniProt P09884); assay: Inhibitory activity against human DNA-polymerase-alpha
T2 sequence (P09884 whole entry): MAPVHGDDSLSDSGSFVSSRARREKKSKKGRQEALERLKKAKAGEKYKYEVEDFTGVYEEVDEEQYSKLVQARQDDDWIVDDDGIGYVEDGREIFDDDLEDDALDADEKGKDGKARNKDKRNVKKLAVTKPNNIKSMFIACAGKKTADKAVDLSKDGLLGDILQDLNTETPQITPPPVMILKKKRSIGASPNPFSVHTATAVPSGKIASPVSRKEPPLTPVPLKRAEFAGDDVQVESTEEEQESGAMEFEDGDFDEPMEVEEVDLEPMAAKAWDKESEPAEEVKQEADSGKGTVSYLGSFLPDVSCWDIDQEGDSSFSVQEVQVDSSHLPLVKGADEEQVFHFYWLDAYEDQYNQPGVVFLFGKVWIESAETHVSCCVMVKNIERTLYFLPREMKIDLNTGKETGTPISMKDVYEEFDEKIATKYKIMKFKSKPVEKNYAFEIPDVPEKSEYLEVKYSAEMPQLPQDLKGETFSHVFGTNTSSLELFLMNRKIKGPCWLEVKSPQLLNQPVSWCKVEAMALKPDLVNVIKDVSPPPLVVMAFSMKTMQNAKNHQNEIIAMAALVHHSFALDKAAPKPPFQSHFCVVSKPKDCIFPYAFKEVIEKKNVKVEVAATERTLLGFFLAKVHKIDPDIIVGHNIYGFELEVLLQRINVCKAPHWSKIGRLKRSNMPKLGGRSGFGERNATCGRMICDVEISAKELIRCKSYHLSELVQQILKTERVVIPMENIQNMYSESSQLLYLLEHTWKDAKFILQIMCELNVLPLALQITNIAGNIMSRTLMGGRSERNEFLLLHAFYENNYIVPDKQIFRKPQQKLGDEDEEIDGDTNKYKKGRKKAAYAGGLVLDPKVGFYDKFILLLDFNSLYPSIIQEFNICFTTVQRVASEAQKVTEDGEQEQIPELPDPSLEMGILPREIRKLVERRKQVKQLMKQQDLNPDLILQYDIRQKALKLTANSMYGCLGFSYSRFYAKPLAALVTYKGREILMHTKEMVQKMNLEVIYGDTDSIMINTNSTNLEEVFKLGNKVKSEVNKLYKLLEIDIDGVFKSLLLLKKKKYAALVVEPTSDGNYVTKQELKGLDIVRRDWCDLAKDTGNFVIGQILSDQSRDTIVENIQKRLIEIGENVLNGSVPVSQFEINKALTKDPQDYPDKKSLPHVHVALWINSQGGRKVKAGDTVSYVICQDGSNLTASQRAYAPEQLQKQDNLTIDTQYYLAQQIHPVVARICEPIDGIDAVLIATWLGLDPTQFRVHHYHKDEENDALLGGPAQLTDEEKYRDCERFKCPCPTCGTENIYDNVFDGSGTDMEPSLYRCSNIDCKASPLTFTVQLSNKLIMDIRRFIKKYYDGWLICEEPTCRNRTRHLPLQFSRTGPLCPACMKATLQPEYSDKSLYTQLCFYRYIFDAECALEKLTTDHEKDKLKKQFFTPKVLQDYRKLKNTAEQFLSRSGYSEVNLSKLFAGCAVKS

[4] = Volume of distribution in Sprague-Dawley rat at 1.3 mg/kg, iv or 3.4 mg/kg, po; type: ADME, organism-based; settings: in vivo, read-out: Vdss
In short: (§1)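 Single intravenous or oral doses given to Sprague-Dawley rats. Values are reported as means: Cmax (ng/mL), half-life (min), plasma clearance (mL/min/kg), steady-state volume of distribution (L/kg) and oral bioavailability F (%).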

[5] = target: T1, RNA-directed RNA polymerase; assay: Inhibitory activity against HCV 2a NS5B RNA polymerase; set-up: species or system Hepatitis C virus genotype 2
[6] = target: RNA-directed RNA polymerase (Hepacivirus hominis) (UniProt O39930); assay: Inhibition of HCV RNA replication in Huh7 cells; type: functional, cell-based; settings: Huh-7
In short: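 Huh-7 subgenomic replicon cells were seeded at 3 × 10³/well in DMEM with 10% FCS, 1% NEAA and 1 mg/mL G418, and allowed 4 h to attach. Eleven 2.5-fold DMSO dilutions were added (final 10,000 to 1.0 nM) and cells incubated 40 h. Neo RNA was measured by TaqMan RT-PCR, normalised to cyclophilin against DMSO controls; n = 8 wells per dilution.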

Cytochrome P450 2C9 = Cytochrome P450 2C9 (Homo sapiens, UniProt P11712); assay: Inhibition of CYP2C9 isozyme; type: ADME
[7] = Half life in Beagle dog at 0.8 mg/kg, iv or 4.0mg/kg, po; type: ADME, organism-based, Canis lupus familiaris; set-up: dose 0.8 mg/kg; settings: in vivo
In short: (§2)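 Single-dose study, with separate intravenous and oral administrations at the listed mg/kg. Plasma concentrations were followed over time, and mean values were derived for Cmax, T1/2, clearance (mL/min/kg), Vdss (L/kg) and oral bioavailability (%).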

[8] = Oral bioavailability in cynomolgus monkey at 0.8 mg/kg, iv or 4.0 mg/kg, po; type: ADME, organism-based, Macaca fascicularis; settings: in vivo; in short: as §2
[9] = Half life in Sprague-Dawley rat at 1.3 mg/kg, iv or 3.4 mg/kg, po; type: ADME, organism-based; settings: in vivo; in short: as §1
[10] = target: T1, RNA-directed RNA polymerase; assay: Inhibitory activity against HCV delta 21 NS5B RNA polymerase by SPA assay; set-up: species or system Hepatitis C virus subtype 1b
Hepatitis C virus [11] = assay: Protein binding in Huh7 cells using HCV 1b replicon by a replicon cell assay; type: functional, organism-based, Hepacivirus hominis; settings: genotype 1b, Huh-7
In short: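 Replicon assay in Huh-7 cells run with α-acid glycoprotein, human serum albumin, or both added to the medium, to assess the effect of plasma protein binding on cellular activity.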

[12] = Half life in cynomolgus monkey at 0.8 mg/kg, iv or 4.0 mg/kg, po; type: ADME, organism-based, Macaca fascicularis; settings: in vivo; in short: as §2

T1 sequence (O39930 whole entry): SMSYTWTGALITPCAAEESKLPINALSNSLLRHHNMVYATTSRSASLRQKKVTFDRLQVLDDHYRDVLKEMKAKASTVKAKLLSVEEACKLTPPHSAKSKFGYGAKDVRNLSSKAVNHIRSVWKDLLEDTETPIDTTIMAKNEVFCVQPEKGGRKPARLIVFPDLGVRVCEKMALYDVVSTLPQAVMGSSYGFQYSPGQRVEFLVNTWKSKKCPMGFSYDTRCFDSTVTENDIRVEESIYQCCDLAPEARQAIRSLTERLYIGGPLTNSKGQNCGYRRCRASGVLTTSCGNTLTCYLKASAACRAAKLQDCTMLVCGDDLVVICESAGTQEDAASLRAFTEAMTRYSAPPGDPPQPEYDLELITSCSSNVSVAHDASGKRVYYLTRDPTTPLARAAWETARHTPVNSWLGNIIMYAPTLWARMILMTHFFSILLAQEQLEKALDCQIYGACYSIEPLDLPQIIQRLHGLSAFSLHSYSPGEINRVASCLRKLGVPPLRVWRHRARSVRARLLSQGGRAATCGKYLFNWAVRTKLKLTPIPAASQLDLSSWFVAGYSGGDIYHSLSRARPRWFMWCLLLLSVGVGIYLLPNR
Sequence of RNA-directed RNA polymerase (Hepacivirus hominis) (O39930 1-591): as the sequence (O39930 whole entry) above
Sequence of Cytochrome P450 2C9 (P11712 whole entry): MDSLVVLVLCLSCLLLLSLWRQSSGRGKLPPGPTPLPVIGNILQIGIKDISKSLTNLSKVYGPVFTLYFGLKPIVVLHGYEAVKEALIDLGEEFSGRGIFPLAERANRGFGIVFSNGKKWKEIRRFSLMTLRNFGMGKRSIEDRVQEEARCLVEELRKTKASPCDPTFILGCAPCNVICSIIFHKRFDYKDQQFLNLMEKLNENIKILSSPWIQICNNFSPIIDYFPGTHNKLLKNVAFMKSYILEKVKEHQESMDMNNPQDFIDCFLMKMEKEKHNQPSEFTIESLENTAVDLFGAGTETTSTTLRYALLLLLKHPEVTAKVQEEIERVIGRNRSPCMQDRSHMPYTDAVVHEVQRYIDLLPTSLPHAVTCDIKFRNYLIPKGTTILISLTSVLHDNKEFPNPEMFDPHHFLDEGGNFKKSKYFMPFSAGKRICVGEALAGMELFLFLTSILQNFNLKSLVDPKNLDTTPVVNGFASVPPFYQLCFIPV

pEC50 (Hepatitis C virus [1]): 6.74 | pIC50 [2]: 8.00 | pIC50 [3]: < 4.30 | Vd [4]: 0.36 L/kg | pIC50 [5]: 7.89 | EC90 [6]: 207 nM | pIC50 (Cytochrome P450 2C9): 6.00 | half-life [7]: 1.72 h | bioavailability [8]: > 53% | half-life [9]: 3.04 h | pIC50 [10]: 8.00 | pEC50 (Hepatitis C virus [11]): 7.42 | half-life [12]: 1.61 h
SMILES: O=c1c(C2=Nc3ccccc3S(=O)(=O)N2)c(O)c2cc(F)ccc2n1CCC1CC1

— ChEMBL document CHEMBL1148625, “3-(1,1-dioxo-2H-(1,2,4)-benzothiadiazin-3-yl)-4-hydroxy-2(1H)-quinolinones, potent inhibitors of hepatitis C virus RNA-dependent RNA polymerase” (J Med Chem, 2006)
